# From PubChem
# Most compounds without a hit are left out; they make up all but 2.6% or so of the library.
# hiPSC survival = enhancers of human iPSC single-cell survival | 360,000 tested, 0.044% active | survival enhancement, % at 20 µM | hiPSC single-cell survival, ATPlite luminescence; 100% = ROCK inhibitor wells, 0% = DMSO; in the data active means survival enhancement above about 18%;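 further: cells exposed to compounds for 16 hours before the ATP read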
# MC4R antag cAMP = human MC4R antagonism in cAMP assay. 360,000 tested, 0.48% active. inhibition, % at 6.5 µM. P32245. MC4R-expressing cells, MTII-stimulated cAMP, LANCE TR-FRET;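 active means inhibition above its plate's cutoff, the mean of tested wells on that plate plus 3 SD, cut at about 29% in these data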;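 further: 0% = Melanotan II alone and 100% = Melanotan II plus saturating MCL0020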
# Target sequence (P32245 whole entry, looked up): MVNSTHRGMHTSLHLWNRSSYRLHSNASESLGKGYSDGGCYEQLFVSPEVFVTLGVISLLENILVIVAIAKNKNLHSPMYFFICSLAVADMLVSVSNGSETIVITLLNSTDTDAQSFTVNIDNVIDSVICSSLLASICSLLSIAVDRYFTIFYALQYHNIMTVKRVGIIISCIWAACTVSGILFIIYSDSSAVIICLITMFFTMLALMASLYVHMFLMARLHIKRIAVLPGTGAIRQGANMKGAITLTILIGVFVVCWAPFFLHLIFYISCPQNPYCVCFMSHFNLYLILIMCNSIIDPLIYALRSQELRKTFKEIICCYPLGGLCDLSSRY
#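 material = U2OS cells stably expressing human melanocortin 4 receptor (MC4R) | also added = Melanotan II challenge | dosing = single nominal compound dose of 6.5 µM | detection = TR-FRET with Eu-cAMP and labeled anti-cAMP, 671 nm | replication = singlicate | timing = compound 30 min, challenge 1 h, detection 1 h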
# ABCB6 inh MLPCN = human ABCB6 transporter inhibition. K562-ABCB6 porphyrin accumulation, flow cytometry, 1 h; active compounds read low. fluorescence ratio to DMSO, % at 10 µM. 360,000 tested, 0.19% active. AID 602162;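 active means fluorescence ratio to DMSO below 75%, the collection mean minus 3 SD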;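 further: signal is porphyrin accumulated inside mitochondria; 100% equals median channel fluorescence of DMSO control wells; lower ratio means ABCB6 inhibition with less porphyrin fluorescence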
# Exocytosis inh = blocks lytic granule exocytosis | TALL-104 LAMP-1 surface exposure, flow cytometry; cells stimulated with thapsigargin and PMA | inhibition, % at 10 µM | 360,000 tested, 0.66% active;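 active means inhibition above about 55%, limit read from the data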
# MC4R ag barr = activates human MC4R beta-arrestin recruitment; P32245; U2OS MC4R beta-arrestin complementation, luminescence; percent of melanotan II response, DMSO zero; activation, % at 8.9 µM; 360,000 tested, 0.98% active; AID 540308;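 active means activation above a per-plate cutoff, the mean activation of sample wells on that plate plus 3 SD, cut at about 8% in these data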
# TbMetRS inhib = blocks T. brucei methionyl-tRNA synthetase activity; 360,000 tested, 0.4% active; inhibition, % at 11.9 µM; purified T. brucei MetRS, ATP depletion, Kinase-Glo luminescence;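 active means inhibition above a per-plate cutoff of the control wells' mean inhibition plus 3 SD, cut at about 5.5% in these data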;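 further: 0% = DMSO wells median and 100% = median of wells with control inhibitor compound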
#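 technique = Kinase-Glo luminescence, ATP depletion format | system = purified MetRS (methionyl-tRNA synthetase) enzyme from Trypanosoma brucei | timing = 15 min preincubation, 2 h reaction, all 25 °C | evaluation = percent inhibition versus plate control medians | dosing = single dose, 11.9 µM final nominal, 0.9% final DMSO | also added = substrates ATP, L-methionine and bulk Escherichia coli tRNA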
# U2OS cAMP counter = nonselective cAMP signaling inhibitor, MC4R antagonist counter-screen | shares compounds with MC4R antag cAMP | 1,600 tested, 26% active | inhibition, % at 6.5 µM | parental U2OS, forskolin cAMP, LANCE TR-FRET;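 active means mean inhibition over triplicates above the low-control well mean plus 3 SD, set per campaign, cut at about 13% in these data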;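 further: signal is single emission at 671 nm which falls as cellular cAMP rises; 0% = forskolin-stimulated wells and 100% = buffer without forskolin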
# MC4R antag conf = human MC4R cAMP antagonism confirmation | shares compounds with MC4R antag cAMP | MC4R-expressing cells, MTII-stimulated cAMP, TR-FRET | inhibition, % at 6.5 µM | 1,600 tested, 27% active; in the data active means inhibition above about 29%;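 further: 0% = agonist stimulated wells alone and 100% = agonist stimulated wells plus saturating reference antagonist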
# * marks the source's active call; other numbers are inactive results; . = no result given.
SMILES,hiPSC survival,MC4R antag cAMP,ABCB6 inh MLPCN,Exocytosis inh,MC4R ag barr,TbMetRS inhib,others
CSCC[C@H](NC(=O)c1cccc(S(=O)(=O)N2CCCCCC2)c1)c1nc2ccccc2[nH]1,-3,9,102,34,-2,0,
O=C(CNC(=O)c1ccccc1)OCN1C(=O)c2ccccc2C1=O,0,31*,98,-9,1,0,U2OS cAMP counter=14*;MC4R antag conf=22
Cc1cc(NC(=O)CSc2nnc(NCc3ccccc3)s2)no1,0,9,96,2,1,0,
O=C1c2ccccc2NC(c2ccccc2Br)N1CCCN1CCOCC1 (stereo unspecified),0,29*,98,-1,-1,0,U2OS cAMP counter=1;MC4R antag conf=1
CCOC(=O)c1ccc(N=c2sc(C(=O)OC)cc(=O)n2-c2ccc(C(=O)OCC)cc2)cc1,13,32*,106,1,1,1,U2OS cAMP counter=6;MC4R antag conf=18
Cc1cc(C(=O)COC(=O)C2=NN(c3ccccc3)C(=O)CC2)c(C)n1CC(F)(F)F,0,30*,96,0,2,0,U2OS cAMP counter=0;MC4R antag conf=-6
COC(=O)c1c(N2C(=O)[C@H]3[C@@H](C2=O)[C@]2(C(=O)Nc4c2ccc(C)c4C)N2CCC[C@@H]32)sc(C)c1C,2,33*,127,1,2,0,U2OS cAMP counter=3;MC4R antag conf=14
O=C1CCC(C(=O)N2CCC(CO)(Cc3ccc(Cl)cc3)CC2)=NN1,0,4,99,0,-4,0,
CCOC(=O)CSc1nnc(NC(=O)c2cccc([N+](=O)[O-])c2)s1,-1,39*,106,3,-1,0,U2OS cAMP counter=3;MC4R antag conf=0
O=C(COc1ccccc1[N+](=O)[O-])OCC(=O)c1ccc(Br)s1,0,45*,92,1,-1,0,U2OS cAMP counter=14*;MC4R antag conf=38*
Cc1ccc(NC(=O)c2ccccc2[N+](=O)[O-])nc1,4,38*,88,9,1,0,U2OS cAMP counter=0;MC4R antag conf=-8
O=C(Cn1cc(C(F)(F)F)cc(Cl)c1=O)NCc1ccc(Cl)cc1Cl,-1,-2,93,-12,7,1,
CCN(CC)CCCNC(=O)CCC(=O)Nc1ccc2nc(N3CCC(C)CC3)cc(C)c2c1,0,37*,98,0,0,0,U2OS cAMP counter=4;MC4R antag conf=0
Cc1nc(N)[nH]c(=O)c1CCCNc1ccc([N+](=O)[O-])cc1,4,7,101,-4,0,2,
O=C(C(=O)N1CCOCC1)c1c[nH]c2ccccc12,0,2,90,5,-1,0,
CCOC(=O)CC(NC(=O)Cn1nnc(-c2ccccc2F)n1)c1ccc(OC)cc1 (stereo unspecified),2,30*,87,4,1,0,U2OS cAMP counter=3;MC4R antag conf=1
CCOc1ccc(-n2ccnc(SCC(=O)Nc3cccc(OC)c3)c2=O)cc1,0,7,98,-8,-2,0,
COc1ccc(CCNCC2C(Oc3ccc(Cl)cc3)C(=O)N2c2ccccc2C)cc1OC (stereo unspecified),0,4,92,-1,-1,-1,
O=C(NCc1cccc(C(F)(F)F)c1)c1c[nH]c(=O)s1,-3,0,98,-3,-1,1,
O=C(NC1CCCCC1)C(c1ccnc2ccccc12)n1c(=O)c(-c2ccccc2)nc2ccccc21 (stereo unspecified),.,.,.,6,.,-1,
Cc1cc(Oc2ccc(C)c(Cl)c2)nc(SCC(=O)c2ccccc2)n1,1,45*,97,-4,2,0,U2OS cAMP counter=23*;MC4R antag conf=47*
Cc1ccc(N(C(=O)c2snc(C(N)=O)c2N)C(C(=O)NC2CCCC2)c2ccc(C)o2)cc1 (stereo unspecified),0,1,95,38,4,-1,
COc1cccc(C2CC(=O)Nc3cc(C)c(C)cc32)c1 (stereo unspecified),-2,4,100,-3,-1,1,
COc1cccc(-n2c(C)cc(/C=C3/C(=N)N4C(=NC3=O)SN=C4S(C)(=O)=O)c2C)c1,4,29*,105,-1,0,0,U2OS cAMP counter=-7;MC4R antag conf=-26
